The record followed here is PubChem BioAssay.

Calls of active or inactive are those of the source.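 The calls were made as follows, unless noted: active = inhibition of the reporter signal at or above 50%; inactive = inhibition below 50%.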

A short description of experiment [1]: inhibitors of TNFa-induced NFkB p65 translocation, primary screen, imaging, HUVEC, MLSMR starter and 10KST1 sets (AID 438;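 active = inhibition above 20% together with a positive visual image hit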;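 also: compound added about 3h40 before a 20 min TNFalpha stimulation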;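 as to inhibition: signal is the nuclear over cytoplasmic p65 intensity ratio per well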). The settings on record: HUVEC TNFa-induced p65 nuclear translocation; cell count: measured here: nuclei count (cytotoxicity indicator), at 2.08 µM; inhibition: at 2 µM, stronger effect = higher value, 0% TNFa-plus-vehicle, 100% no-TNFa wells.
The nature of experiment [2]: inhibitors of mutant huntingtin aggregation, primary screen, imaging, exon1htt(103Q)mCFP cells, high-content imaging (AID 483;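 active = visual image review flags a hit and inhibition of aggregation exceeds 20%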;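 also: compound exposure lasted 3 days before fixation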;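 as to nuclei count: percent of the per-plate median nuclei count of sample wells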). The settings on record: exon1htt(103Q)mCFP cell line, aggregate imaging, at 2 µM; inhibition of aggregation: stronger effect = higher value; nuclei count: measured here: cell count, toxicity.
The nature of experiment [3]: inhibitors of E-selectin induction by TNFa, primary screen, imaging, HUVEC, immunofluorescence, MLSMR starter and 10KST1 sets (AID 487;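 active = visually confirmed hit in the image check and inhibition above 20%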;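 as to inhibition: signal is fraction of cell area covered by stained E-selectin grains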;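 as to nuclei count: 100% = median nuclei count of all wells on the same plate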). The following applies: HUVEC TNFalpha-induced E-selectin immunofluorescence imaging, at 2 µM; inhibition: stronger effect = higher value; nuclei count: measured here: cell number, toxicity.
For experiment [4], the target named is Voltage-gated potassium channel subunit beta-2 (Rattus norvegicus) (UniProt P62483). The experiment is described as follows: KvBeta enzyme negative modulators, primary screen, biochemical, NADPH fluorescence (AID 622;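 active = fluorescence slope higher than the sample average by over 3 SD, cut at about -0.22 in these data, passing the limit was not always enough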;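 also: slope of raw intensity against log time taken from 70 to 1610 s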). The settings on record: recombinant KvBeta, 4-cyanobenzaldehyde reduction, at 10 µM, stronger effect = higher value.
Voltage-gated potassium channel subunit beta-2 (Rattus norvegicus), sequence (P62483 whole entry, looked up): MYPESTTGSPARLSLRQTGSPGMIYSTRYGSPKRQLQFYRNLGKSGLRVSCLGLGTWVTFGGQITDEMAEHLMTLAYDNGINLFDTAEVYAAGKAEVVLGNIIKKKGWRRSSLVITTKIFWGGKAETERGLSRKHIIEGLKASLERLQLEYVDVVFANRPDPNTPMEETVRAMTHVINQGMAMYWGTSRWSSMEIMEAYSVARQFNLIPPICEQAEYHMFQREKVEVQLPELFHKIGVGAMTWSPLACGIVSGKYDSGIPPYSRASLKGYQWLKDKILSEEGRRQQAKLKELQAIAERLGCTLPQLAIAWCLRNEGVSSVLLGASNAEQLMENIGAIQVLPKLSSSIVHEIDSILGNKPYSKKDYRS
For experiment [5] the target is unchanged. Kind of experiment: KvBeta positive modulators, primary screen, biochemical, NADPH fluorescence (AID 623;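 active = NADPH fluorescence slope more negative than the mean of all samples by about 3 SD, 99.7% confidence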;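 also: fluorescence intensity change per second fitted from 20 to 320 s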). The settings on record: Recombinant KvBeta, NADPH fluorescence decrease slope, 10 min; at 10 µM; stronger effect = lower value.
The target in experiment [6] is Muscarinic acetylcholine receptor M4 (Homo sapiens) (UniProt P08173). Kind of experiment: compounds altering M4/GIRK thallium flux, either direction, primary screen, M4 allosteric agonist project, cell-based, HEK293 M4/GIRK, BTC-AM (AID 625;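 active = fluorescence slope after compound addition differing from the mean of all tested samples at 99.7% confidence, mostly higher but some lower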;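 also: thallium influx through GIRK channels coupled to M4 in HEK293 cells with BTC-AM dye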). The following applies: at 10 µM, actives lie on both sides. In a few lines:
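Material: HEK293 cells with M4 receptor and GIRK channels; Times: cells overnight at 37 °C, BTC-AM loading 1 h, reads 2 min total; Technique: kinetic BTC-AM fluorescence sampled at 1 Hz, 10 s pre-addition baseline; Read-out basis: slope over 15–24 s of trace normalized to starting intensity; Controls: carbachol positive, DMSO negative.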

A short description of experiment [7]: inhibitors of Sendai virus-induced IRF3 signaling, primary screen, TLR/RLR signaling modifier project, cell-based, Sendai virus stimulus, luciferase, 10K MLSCN set (AID 602276;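 active = inhibition at or above 50% at 10 µM; inactive = inhibition below 50%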;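 also: firefly luciferase from ISG56 promoter only with Renilla not read in this screen; 0% = Sendai virus plus DMSO and 100% = medium plus DMSO without virus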). The settings on record: HEK293 RL24 IRF3 luciferase reporter, at 10 µM, stronger effect = higher value.
Experiment [8] in a line: inhibitors of poly I:C-induced TLR3 signaling, primary screen, cell-based, poly I:C stimulus, luciferase, 10K MLSCN set (AID 602277). The settings on record: HEK293-TLR3 RL24 IRF3 luciferase reporter, at 10 µM, stronger effect = higher value.

Muscarinic acetylcholine receptor M4 (Homo sapiens), sequence (P08173 whole entry, looked up): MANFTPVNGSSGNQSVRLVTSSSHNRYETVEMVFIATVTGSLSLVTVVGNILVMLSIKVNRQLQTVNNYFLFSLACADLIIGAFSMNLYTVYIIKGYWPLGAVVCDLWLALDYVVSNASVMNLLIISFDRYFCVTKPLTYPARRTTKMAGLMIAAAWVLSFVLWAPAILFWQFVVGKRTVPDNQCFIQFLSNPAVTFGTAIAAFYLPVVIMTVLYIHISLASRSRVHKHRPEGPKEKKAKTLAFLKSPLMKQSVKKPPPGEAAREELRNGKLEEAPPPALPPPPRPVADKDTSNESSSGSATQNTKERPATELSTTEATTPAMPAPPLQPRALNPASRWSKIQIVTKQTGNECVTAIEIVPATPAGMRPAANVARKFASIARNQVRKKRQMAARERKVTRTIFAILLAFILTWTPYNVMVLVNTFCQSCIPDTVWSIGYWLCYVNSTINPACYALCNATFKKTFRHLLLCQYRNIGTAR

What is called inhibition is the drop in the measured response relative to a control, in per cent. `C[C@H](NC(=O)OC(C)(C)C)C(=O)NCC1CCC(C(=O)O)CC1` (some centres undefined): in experiment [1], the cell count came out at 376. In addition, the inhibition in experiment [1] is -1.1% (inactive); in experiment [3], -23.6% (inactive); in experiment [7] it was 16.6% (inactive); in experiment [8], 21.3% (inactive). The inhibition of aggregation in experiment [2] was 4% (inactive). The results for the nuclei count in experiment [2] and in experiment [3] were 103% and 101%, respectively. For the same compound, the fluorescence slope in experiment [4] was -0.536 (inactive); in experiment [6], 0.00501 (inactive). In addition, the NADPH fluorescence slope in experiment [5] is 1.9e-05 (inactive).
As for `CCOc1ccccc1C(=O)NCCC(=O)O`, the cell count in experiment [1] stood at 326. The inhibition in experiment [1] is -5.1% (inactive); in experiment [3] it was 16% (inactive); in experiment [7] it was -1.19% (inactive); in experiment [8], -5.47% (inactive). Further, the inhibition of aggregation in experiment [2] is -42.8% (inactive). Also, the figures for the nuclei count in experiment [2] and in experiment [3] were 91.6% and 118%, respectively. The results for the fluorescence slope in experiment [4] and in experiment [6] were -0.505 (inactive) and 0.00473 (inactive), respectively. Also, in experiment [5], the NADPH fluorescence slope is -0.00026 (inactive).
As to `COc1ccc(Br)cc1C(=O)Nc1nnn(C)n1`, the cell count in experiment [1] turned out to be 383. For the same compound, the inhibition in experiment [1] was 6.7% (inactive); in experiment [3], 17% (inactive); in experiment [7], -19.5% (inactive); in experiment [8] it was -34.7% (inactive). The inhibition of aggregation in experiment [2] was 5.6% (inactive). The nuclei count in experiment [2] turned out to be 102%; in experiment [3], 106%. For the same compound, the figures for the fluorescence slope in experiment [4] and in experiment [6] were -0.51 (inactive) and 0.00661 (inactive), respectively. Also, in experiment [5], the NADPH fluorescence slope is 4.6e-05 (inactive).
For the compound `O=C(CN1C(=O)NC(Cc2ccccc2)C1=O)Nc1ccccc1` (centres undefined), in experiment [1], the cell count is 436. Further, the inhibition is 0% (inactive) in experiment [1], -32.2% (inactive) in experiment [3], -15.9% (inactive) in experiment [7] and -20.9% (inactive) in experiment [8]. Moreover, in experiment [2], the inhibition of aggregation was 8.9% (inactive). Besides, the figures for the nuclei count in experiment [2] and in experiment [3] were 59.4% and 111%, respectively. The fluorescence slope in experiment [4] was -0.594 (inactive); in experiment [6], 0.00658 (inactive). Also, the NADPH fluorescence slope in experiment [5] was -5.2e-06 (inactive).
With `CCn1nccc1C(=O)Nc1nccs1`, the cell count in experiment [1] came to 392. Moreover, the inhibition in experiment [1] is -0.5% (inactive); in experiment [3], -45.2% (inactive); in experiment [7], 16.4% (inactive); in experiment [8], 9.69% (inactive). The inhibition of aggregation in experiment [2] was -32.5% (inactive). Further, the figures for the nuclei count in experiment [2] and in experiment [3] were 108% and 103%, respectively. Besides, the fluorescence slope in experiment [4] was -0.456 (inactive); in experiment [6], 0.00538 (inactive). Moreover, the NADPH fluorescence slope in experiment [5] was -4.4e-05 (inactive).
Turning to `Cc1nn(Cc2ccccc2Cl)c(C)c1NC(=O)C1C2CCC(O2)C1C(=O)O` (centres undefined), the cell count in experiment [1] is 625. For the same compound, the inhibition is 7.7% (inactive) in experiment [1], 16.3% (inactive) in experiment [3], -10.5% (inactive) in experiment [7] and -23.8% (inactive) in experiment [8]. Moreover, the inhibition of aggregation in experiment [2] is 0.3% (inactive). Besides, the nuclei count in experiment [2] is 101%; in experiment [3], 96.3%. The fluorescence slope in experiment [4] is -0.494 (inactive); in experiment [6], 0.00475 (inactive). The NADPH fluorescence slope in experiment [5] was -3.1e-05 (inactive).
Regarding `O=C(CCN1CCOCC1)Nc1cccc(Br)c1`, the cell count in experiment [1] was found to be 354. In addition, the inhibition in experiment [1] is -5.1% (inactive); in experiment [3] it was -70.3% (inactive); in experiment [7], 16.1% (inactive); in experiment [8] it was 15.9% (inactive). The inhibition of aggregation in experiment [2] was -9.3% (inactive). The results for the nuclei count in experiment [2] and in experiment [3] were 134% and 125%, respectively. Moreover, the fluorescence slope in experiment [4] was -0.409 (inactive); in experiment [6] it was 0.00691 (inactive). Moreover, the NADPH fluorescence slope in experiment [5] is 9.1e-05 (inactive).
For the compound `O=C1CSC(c2cn(-c3ccccc3)nc2-c2ccccc2)N1Cc1ccco1` (centres undefined), the cell count in experiment [1] was found to be 480. Also, the inhibition in experiment [1] is -6.3% (inactive); in experiment [3], -89.3% (inactive); in experiment [7] it was -1.04% (inactive); in experiment [8], 11.5% (inactive). Moreover, the inhibition of aggregation in experiment [2] was 5.2% (inactive). The nuclei count stood at 108% in experiment [2] and 88.2% in experiment [3]. Further, the fluorescence slope in experiment [4] is -0.568 (inactive); in experiment [6], 0.00714 (inactive). Further, in experiment [5], the NADPH fluorescence slope was -2.8e-05 (inactive).
For `O=C(CCN1CCN(C(=O)c2ccco2)CC1)Nc1ccc(F)cc1`, the cell count in experiment [1] came to 356. Also, the inhibition in experiment [1] was -2.6% (inactive); in experiment [3], -78.7% (inactive); in experiment [7] it was 11.5% (inactive); in experiment [8], 20.2% (inactive). In experiment [2], the inhibition of aggregation is -11.1% (inactive). Also, the values for the nuclei count in experiment [2] and in experiment [3] were 87.1% and 108%, respectively. In addition, the fluorescence slope in experiment [4] was -0.459 (inactive); in experiment [6] it was 0.00658 (inactive). Besides, in experiment [5], the NADPH fluorescence slope is 0.000122 (inactive).
For the compound `CCNS(=O)(=O)c1c(C)cc(N2CCCC2=O)cc1C`, the cell count in experiment [1] is 498. Besides, the inhibition in experiment [1] is -8% (inactive); in experiment [3], 27.7% (inactive); in experiment [7] it was -1.95% (inactive); in experiment [8], 0.215% (inactive). Besides, in experiment [2], the inhibition of aggregation was 4.4% (inactive). Further, the nuclei count stood at 88.1% in experiment [2] and 89% in experiment [3]. For the same compound, the fluorescence slope in experiment [4] is -0.438 (inactive); in experiment [6], 0.00655 (inactive). Moreover, the NADPH fluorescence slope in experiment [5] is 9.1e-05 (inactive).
With `Cc1cc(C)n(Cc2nc3ccccc3n2C)n1`, the cell count in experiment [1] amounted to 451. Further, the inhibition in experiment [1] was 7% (inactive); in experiment [3] it was -24.9% (inactive); in experiment [7], 4.33% (inactive); in experiment [8], 36.3% (inactive). In experiment [2], the inhibition of aggregation is 4% (inactive). For the same compound, the figures for the nuclei count in experiment [2] and in experiment [3] were 100% and 119%, respectively. In addition, the results for the fluorescence slope in experiment [4] and in experiment [6] were -0.577 (inactive) and 0.0071 (inactive), respectively. Moreover, the NADPH fluorescence slope in experiment [5] was -3.2e-05 (inactive).
Take `COc1ccc2c(c1)Sc1ccccc1N2CCN(C)C`: the cell count in experiment [1] amounted to 676. The inhibition was -8.8% (inactive) in experiment [1], -11.3% (inactive) in experiment [3], 8.63% (inactive) in experiment [7] and 14.5% (inactive) in experiment [8]. For the same compound, in experiment [2], the inhibition of aggregation is 2.5% (inactive). Also, the nuclei count in experiment [2] turned out to be 117%; in experiment [3] it was 103%. The fluorescence slope in experiment [4] is -0.573 (inactive); in experiment [6], 0.00495 (inactive). Moreover, the NADPH fluorescence slope in experiment [5] is -2.9e-05 (inactive).
Consider `O=C(Cn1cccc1C(=O)c1ccccc1)NCCN1CCOCC1`, for which the cell count in experiment [1] came to 505. Also, the inhibition in experiment [1] was 12.5% (inactive); in experiment [3] it was 25% (inactive); in experiment [7] it was 0.991% (inactive); in experiment [8], 12.8% (inactive). For the same compound, the inhibition of aggregation in experiment [2] is -9.1% (inactive). The values for the nuclei count in experiment [2] and in experiment [3] were 114% and 98.8%, respectively. Besides, the figures for the fluorescence slope in experiment [4] and in experiment [6] were -0.583 (inactive) and 0.00604 (inactive), respectively. Besides, the NADPH fluorescence slope in experiment [5] is -1.2e-05 (inactive).
`c1cncc(-c2nnc(SCCSc3nnc(-c4cccnc4)o3)o2)c1`: in experiment [1], the cell count was 301. For the same compound, the inhibition in experiment [1] was -10% (inactive); in experiment [3] it was 11.1% (inactive); in experiment [7], 14.3% (inactive); in experiment [8], 20.3% (inactive). Also, the inhibition of aggregation in experiment [2] was 20.4% (inactive). In addition, the values for the nuclei count in experiment [2] and in experiment [3] were 75.6% and 122%, respectively. The fluorescence slope is -0.345 (inactive) in experiment [4] and 0.00585 (inactive) in experiment [6]. Moreover, the NADPH fluorescence slope in experiment [5] was -7.7e-06 (inactive).
